From ChEMBL document CHEMBL6071151, “Discovery of Inhibitors Targeting Protein-Protein Interaction between Bacterial RNA Polymerase and NusG as Novel Antimicrobials” (J Med Chem, 2024)
Converted amounts (≈) assume the structure as drawn. The source made the active and inactive calls.

How the values were obtained:
Bacillus subtilis [1] = assay: Antibacterial activity against Bacillus Subtilis assessed as bacterial transcription by measuring delocalization of GFP-tagged RpsB from cell poles towards midcell at 1 time MIC incubated for 30 mins by epifluorescence microscopy based analysis; type: functional, organism-based
Method in brief: (§1)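 B. subtilis reporter strains expressing GFP fusions, grown overnight on selective LB agar at 37 °C, then overnight in LB with selective antibiotic and xylose, 37 °C, 180 rpm. Cells mounted on 1.2% agarose, imaged by epifluorescence with 100×/1.45 oil objective, FITC (525/50) filter.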

Bacillus subtilis [2] = assay: Antibacterial activity against Bacillus Subtilis assessed as bacterial transcription by measuring subcellular localization of MreB at 1 time MIC incubated for 30 mins by epifluorescence microscopy based analysis; type: functional, organism-based; method in brief: as §1
Bacillus subtilis [3] = assay: Antibacterial activity against Bacillus Subtilis assessed as bacterial transcription by measuring delocalization of GFP-tagged RpsB at 1 time MIC incubated for 30 mins by epifluorescence microscopy based analysis; type: functional, organism-based; method in brief: as §1
Acinetobacter baumannii = assay: Antimicrobial activity against Acinetobacter baumannii ATCC 19606 assessed as reduction in microbial growth measured after 20 hrs by CLSI based broth microdilution method; type: functional
Method in brief: (§2)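 Broth microdilution per CLSI in cation-adjusted Mueller-Hinton broth. Two-fold serial dilutions from 256 to 0.25 μg/mL, inoculum about 5 × 10⁵ CFU/mL. Read after 20 h at 37 °C. MIC is the lowest concentration with no visible growth. Run in duplicate.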

Streptococcus pyogenes = assay: Antimicrobial activity against Streptococcus pyogenes ATCC 19615 assessed as reduction in microbial growth measured after 20 hrs by CLSI based broth microdilution method; type: functional
Enterobacter cloacae = assay: Antimicrobial activity against Enterobacter cloacae ATCC 13047 assessed as reduction in microbial growth measured after 20 hrs by CLSI based broth microdilution method; type: functional; method in brief: as §2
Streptococcus pneumoniae [4] = assay: Antimicrobial activity against Streptococcus pneumoniae NP112 (NR-19213) assessed as reduction in microbial growth measured after 20 hrs by CLSI based broth microdilution method; type: functional
Enterococcus faecalis = assay: Antimicrobial activity against Enterococcus faecalis ATCC 19433 assessed as reduction in microbial growth measured after 20 hrs by CLSI based broth microdilution method; type: functional; method in brief: as §2
Streptococcus pneumoniae [5] = assay: Antimicrobial activity against Streptococcus pneumoniae clinical isolate CUHK-X03 assessed as reduction in microbial growth measured after 20 hrs by CLSI based broth microdilution method; type: functional
Streptococcus pneumoniae [6] = assay: Antimicrobial activity against Streptococcus pneumoniae TCH8431 (HM-145) assessed as reduction in microbial growth measured after 20 hrs by CLSI based broth microdilution method; type: functional
Streptococcus pneumoniae [7] = assay: Antimicrobial activity against Streptococcus pneumoniae clinical isolate CUHK-X04 assessed as reduction in microbial growth measured after 20 hrs by CLSI based broth microdilution method; type: functional
Staphylococcus aureus [8] = assay: Antimicrobial activity against Staphylococcus aureus ATCC 25923 assessed as reduction in microbial growth measured after 20 hrs by CLSI based broth microdilution method; type: functional; method in brief: as §2
[9] = system: Staphylococcus saprophyticus; assay: Antimicrobial activity against Staphylococcus saprophyticus ATCC 15305 assessed as reduction in microbial growth measured after 20 hrs by CLSI based broth microdilution method; type: functional
Escherichia coli [10] = assay: Antimicrobial activity against Escherichia coli ATCC 25922 assessed as reduction in microbial growth measured after 20 hrs by CLSI based broth microdilution method; type: functional; method in brief: as §2
Streptococcus agalactiae = assay: Antimicrobial activity against Streptococcus agalactiae ATCC 12386 assessed as reduction in microbial growth measured after 20 hrs by CLSI based broth microdilution method; type: functional
Streptococcus pneumoniae [11] = assay: Antimicrobial activity against Streptococcus pneumoniae clinical isolate CUHK-X02 assessed as reduction in microbial growth measured after 20 hrs by CLSI based broth microdilution method; type: functional
[12] = system: Staphylococcus epidermidis; assay: Antimicrobial activity against Staphylococcus epidermidis ATCC 12228 assessed as reduction in microbial growth measured after 20 hrs by CLSI based broth microdilution method; type: functional
Staphylococcus aureus [13] = assay: Antimicrobial activity against Staphylococcus aureus ATCC 29213 assessed as reduction in microbial growth measured after 20 hrs by CLSI based broth microdilution method; type: functional; method in brief: as §2
Streptococcus pneumoniae [14] = assay: Antimicrobial activity against Streptococcus pneumoniae ATCC 49619 assessed as reduction in microbial growth measured after 20 hrs by CLSI based broth microdilution method; type: functional
Streptococcus pneumoniae [15] = assay: Antimicrobial activity against Streptococcus pneumoniae clinical isolate CUHK-X01 assessed as reduction in microbial growth measured after 20 hrs by CLSI based broth microdilution method; type: functional
Klebsiella pneumoniae = assay: Antimicrobial activity against Klebsiella pneumoniae ATCC 700603 assessed as reduction in microbial growth measured after 20 hrs by CLSI based broth microdilution method; type: functional; method in brief: as §2
Pseudomonas aeruginosa = assay: Antimicrobial activity against Pseudomonas aeruginosa ATCC 27853 assessed as reduction in microbial growth measured after 20 hrs by CLSI based broth microdilution method; type: functional; method in brief: as §2
Staphylococcus aureus [16] = assay: Antimicrobial activity against Staphylococcus aureus ATCC 25923 measuring eradication of bacteria at 4 to 16 times MIC measured over 6 hrs by time-kill assay; type: functional
Method in brief: (§3)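 S. aureus (ATCC 25923 or CA-MRSA USA300) in log phase suspended at about 1.5×10^6 CFU/mL in CA-MHB containing compound at multiples of MIC, with a drug-free broth control. Cultures held at 37 °C, aerobic, shaking at 180 rpm. Samples taken at 0, 2, 4 and 6 h, 10-fold diluted in PBS and spotted on Columbia blood agar. Colonies counted after overnight 37 °C as CFU/mL. Triplicate.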

Bacillus subtilis [17] = assay: Antibacterial activity against Bacillus Subtilis assessed as bacterial transcription by measuring delocalization of GFP-tagged RpoC at 1 time MIC incubated for 30 mins by epifluorescence microscopy based analysis; type: functional, organism-based; method in brief: as §1
Escherichia coli [18] = assay: Upregulation of cat gene transcription level in Escherichia coli K12 transformed with pSL103 at 1/8 to 1/4 times MIC measured after 30 mins; type: functional
Method in brief: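 Cells lysed with lysozyme in TE, total RNA extracted and reverse transcribed. cat transcript quantified by SYBR Green qPCR, 40 cycles, normalised to gyrB by ΔCT. Triplicates, unpaired t-test.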

Staphylococcus aureus [19] = assay: Antimicrobial activity against Staphylococcus aureus ATCC 25923 assessed as reduction in bacterial growth at 4 to 16 times MIC measured over 6 hrs by time-kill assay relative to control; type: functional; design: scale not given: the % may be the effect or the level left; method in brief: as §3
Staphylococcus aureus [20] = assay: Antimicrobial activity against community-associated methicillin-resistant Staphylococcus aureus USA300 assessed as reduction in bacterial count below the detectable threshold at 4 to 16 times MIC measured after 4 hrs by time-kill assay; type: functional, organism-based; method in brief: as §3
Staphylococcus aureus [21] = assay: Antimicrobial activity against community-associated methicillin-resistant Staphylococcus aureus USA300 assessed as reduction in bacterial count at 1 times MIC measured after 4 to 6 hrs by time-kill assay; type: functional, organism-based; settings: time 4-6 hrs; method in brief: as §3
Staphylococcus aureus [22] = assay: Antimicrobial activity against Staphylococcus aureus ATCC 25923 assessed as reduction in bacterial count at 1 times MIC measured after 4 to 6 hrs by time-kill assay; type: functional, organism-based; settings: time 4-6 hrs
Bacillus subtilis [23] = assay: Antibacterial activity against Bacillus Subtilis assessed as bacterial transcription by measuring delocalization of NusG at 1 time MIC incubated for 30 mins by epifluorescence microscopy based analysis; type: functional, organism-based; method in brief: as §1
Staphylococcus aureus [24] = assay: Antimicrobial activity against Staphylococcus aureus ATCC 25923 assessed as inhibition of microbial growth at 1 times MIC measured after 2 hrs by time-kill assay; type: functional, organism-based
Staphylococcus aureus [25] = assay: Antimicrobial activity against community-associated methicillin-resistant Staphylococcus aureus USA300 assessed as inhibition of microbial growth at 1 times MIC measured after 2 hrs by time-kill assay; type: functional, organism-based; method in brief: as §3
[26] = Inhibition of Bacillus subtilis LgBiT-fused NusG/C-terminal SmBit fused […] CH protein-protein interaction using […] incubated for 20 mins by luminescence based analysis
Method in brief: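 Split-nanoluciferase competition assay with His-tagged proteins expressed in E. coli BL21(DE3) and Ni-purified. C-SmBiT-β'CH (250 nM in PBS) was preincubated with compound for 10 min at 37 °C. N-LgBiT-NusG (250 nM in PBS) was then added and incubated 10 min at 37 °C. Nano-Glo substrate was added and luminescence read. IC50 determined. Triplicate with technical repeats.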

Escherichia coli [27] = assay: Antimicrobial activity against Escherichia coli K12 transformed with pSL103 assessed as reduction in bacterial growth measured after 30 mins; type: functional; settings: K12, 0.5 h
Staphylococcus aureus [28] = assay: Antimicrobial activity against Staphylococcus aureus ATCC 25923 assessed as reduction in bacterial count below the detectable threshold at 4 to 16 times MIC measured within 2 hrs by time-kill assay; type: functional, organism-based

Molecule	MIC (Acinetobacter baumannii)	MIC (Streptococcus pyogenes)	MIC (Enterobacter cloacae)	MIC (Streptococcus pneumoniae [4])	MIC (Enterococcus faecalis)	MIC (Streptococcus pneumoniae [5])	MIC (Streptococcus pneumoniae [6])	MIC (Streptococcus pneumoniae [7])	MIC (Staphylococcus aureus [8])	MIC [9]	MIC (Escherichia coli [10])	MIC (Streptococcus agalactiae)	MIC (Streptococcus pneumoniae [11])	MIC [12]	MIC (Staphylococcus aureus [13])	MIC (Streptococcus pneumoniae [14])	MIC (Streptococcus pneumoniae [15])	MIC (Klebsiella pneumoniae)	MIC (Pseudomonas aeruginosa)	further results
CN(C)[C@@H]1C(O)=C(C(N)=O)C(=O)[C@@]2(O)C(O)=C3C(=O)c4c(O)cccc4[C@@](C)(O)[C@H]3C[C@@H]12	–	–	–	–	–	–	–	–	–	–	–	–	–	–	–	–	–	–	–	Activity (Bacillus subtilis [1]): Active
CO[C@H]1/C=C/O[C@@]2(C)Oc3c(C)c(O)c4c(O)c(c(/C=N/N5CCN(C)CC5)c(O)c4c3C2=O)NC(=O)/C(C)=C\C=C\[C@H](C)[C@H](O)[C@@H](C)[C@@H](O)[C@@H](C)[C@H](OC(C)=O)[C@@H]1C	–	–	–	–	–	–	–	–	–	–	–	–	–	–	–	–	–	–	–	Activity (Bacillus subtilis [2]): Active; Activity (Bacillus subtilis [3]): Active
OC(CNCCOc1ccccc1C(F)(F)F)COc1ccc(C(F)(F)F)cc1 (configuration not stated)	16 µg/mL	8 µg/mL	32 µg/mL	16 µg/mL	16 µg/mL	8 µg/mL	8 µg/mL	8 µg/mL	16 µg/mL	8 µg/mL	16 µg/mL	8 µg/mL	16 µg/mL	8 µg/mL	16 µg/mL	8 µg/mL	16 µg/mL	> 256 µg/mL	> 256 µg/mL	–
OC(CNCCNc1ccccc1C(F)(F)F)CSc1ccc(C(F)(F)F)cc1 (configuration not stated)	> 256 µg/mL	8 µg/mL	32 µg/mL	4 µg/mL	8 µg/mL	8 µg/mL	2 µg/mL	2 µg/mL	4 µg/mL	2 µg/mL	64 µg/mL	16 µg/mL	4 µg/mL	8 µg/mL	4 µg/mL	1 µg/mL	1 µg/mL	> 256 µg/mL	> 256 µg/mL	Activity (Bacillus subtilis [2]): Active; Activity (Staphylococcus aureus [16]): <200 CFU/ml; Activity (Bacillus subtilis [17]): Active; Activity (Escherichia coli [18]): Active; Activity (Staphylococcus aureus [19]): 100%; Activity (Staphylococcus aureus [20]): Active; Activity (Staphylococcus aureus [21]): Active; Activity (Staphylococcus aureus [22]): Active; Activity (Bacillus subtilis [23]): Active; Activity (Staphylococcus aureus [24]): Active; Activity (Staphylococcus aureus [25]): Active; IC50 [26]: 142 µM; MIC (Escherichia coli [27]): 16 µg/mL (≈ 36.5 µM); Activity (Staphylococcus aureus [28]): Active; Activity (Bacillus subtilis [3]): Active
OC(CNCCNc1ccccc1C(F)(F)F)COc1ccc(C(F)(F)F)cc1 (configuration not stated)	16 µg/mL	16 µg/mL	32 µg/mL	16 µg/mL	16 µg/mL	16 µg/mL	4 µg/mL	8 µg/mL	8 µg/mL	8 µg/mL	16 µg/mL	16 µg/mL	8 µg/mL	16 µg/mL	16 µg/mL	4 µg/mL	16 µg/mL	> 256 µg/mL	> 256 µg/mL	–
O=C(N[C@H](CO)[C@H](O)c1ccc([N+](=O)[O-])cc1)C(Cl)Cl	–	–	–	–	–	–	–	–	–	–	–	–	–	–	–	–	–	–	–	Activity (Bacillus subtilis [1]): Active
H-EGRVATSLREHIKLHN-OH	–	–	–	–	–	–	–	–	–	–	–	–	–	–	–	–	–	–	–	IC50 [26]: 195 µM
